Measured values taken from ChEMBL document CHEMBL3046139, “Preparation and phytotoxicity of novel kaurane diterpene amides with potential use as herbicides” (J Agric Food Chem, 2008).
Activity calls are given as the source filed them.

Tests used:
Assay type in all cases: functional, organism-based
Lactuca sativa [1] = test: Phytotoxicity in Lactuca sativa cv. Grand Rapids (lettuce) assessed as inhibition of seed germination at 1 mM measured 5 days post compound treatment
In short: (§1)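 Test solutions in deionized water, buffered with 10 mM MES and adjusted to pH 6.0-6.5 with NaOH. Concentrations below 10^-3 M made by dilution series. Osmotic pressure 30-38 mOsmolar. Petri dishes sealed with Parafilm and kept in the dark at 25 °C for 5 days, in triplicate. Seed counted as germinated when radicle was at least 0.2 mm. Radicle and shoot lengths measured by pachymeter with dishes held at 4 °C. Results given as percent difference from untreated control means. Student's t-test, P ≤ 0.05.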

Lactuca sativa [2] = test: Phytotoxicity in Lactuca sativa cv. Grand Rapids (lettuce) assessed as inhibition of seed germination at 10 uM measured 5 days post compound treatment; in short: as §1
Lactuca sativa [3] = test: Phytotoxicity in Lactuca sativa cv. Grand Rapids (lettuce) assessed as inhibition of radicle length at 1 mM measured 5 days post compound treatment; in short: as §1
Lactuca sativa [4] = test: Stimulation of shoot growth in Lactuca sativa cv. Grand Rapids (lettuce) at 10 uM measured 5 days post compound treatment; in short: as §1
Lactuca sativa [5] = test: Phytotoxicity in Lactuca sativa cv. Grand Rapids (lettuce) assessed as inhibition of seed germination at 0.1 uM measured 5 days post compound treatment; in short: as §1
Lactuca sativa [6] = test: Stimulation of radicle growth in Lactuca sativa cv. Grand Rapids (lettuce) at 10 uM measured 5 days post compound treatment; in short: as §1
Lactuca sativa [7] = test: Stimulation of radicle growth in Lactuca sativa cv. Grand Rapids (lettuce) at 0.1 uM measured 5 days post compound treatment; in short: as §1
Lactuca sativa [8] = test: Phytotoxicity in Lactuca sativa cv. Grand Rapids (lettuce) assessed as inhibition of shoot length at 1 mM measured 5 days post compound treatment; in short: as §1
Lactuca sativa [9] = test: Stimulation of shoot growth in Lactuca sativa cv. Grand Rapids (lettuce) at 0.1 uM measured 5 days post compound treatment; in short: as §1
Lactuca sativa [10] = test: Stimulation of seed germination in Lactuca sativa cv. Grand Rapids (lettuce) at 0.1 uM measured 5 days post compound treatment; in short: as §1
Lactuca sativa [11] = test: Stimulation of seed germination in Lactuca sativa cv. Grand Rapids (lettuce) at 1 mM measured 5 days post compound treatment; in short: as §1

C=C1C[C@@]23CC[C@@H]4[C@](C)(C(=O)N5CCNCC5)CCC[C@@]4(C)C2=CC[C@@H]1C3
active: inhibition (Lactuca sativa [1]) | inhibition (Lactuca sativa [2]) | inhibition (Lactuca sativa [3]) | Activity (Lactuca sativa [4]) | inhibition (Lactuca sativa [5]) | Activity (Lactuca sativa [6]) | Activity (Lactuca sativa [7]) | inhibition (Lactuca sativa [8]) | Activity (Lactuca sativa [9])

C=C1C[C@@]23CC[C@@H]4[C@](C)(C(=O)NCCCN)CCC[C@@]4(C)C2=CC[C@@H]1C3
active: inhibition (Lactuca sativa [1]) | inhibition (Lactuca sativa [2]) | inhibition (Lactuca sativa [3]) | inhibition (Lactuca sativa [5]) | inhibition (Lactuca sativa [8])

C=C1C[C@@]23CC[C@H]4[C@@](C)(CCC[C@@]4(C)C(=O)NCCCCCC)[C@@H]2CC[C@@H]1C3
active: inhibition (Lactuca sativa [1]) | inhibition (Lactuca sativa [2]) | inhibition (Lactuca sativa [3]) | inhibition (Lactuca sativa [5]) | inhibition (Lactuca sativa [8])

C=C1C[C@@]23CC[C@H]4[C@@](C)(CCC[C@@]4(C)C(=O)NCCCCN)[C@@H]2CC[C@@H]1C3
active: inhibition (Lactuca sativa [1]) | inhibition (Lactuca sativa [3]) | Activity (Lactuca sativa [10]) | inhibition (Lactuca sativa [8])

C=C1C[C@@]23CC[C@H]4[C@@](C)(CCC[C@@]4(C)C(=O)Nc4ccccc4)[C@@H]2CC[C@@H]1C3
active: inhibition (Lactuca sativa [1]) | inhibition (Lactuca sativa [2]) | inhibition (Lactuca sativa [3]) | inhibition (Lactuca sativa [5]) | inhibition (Lactuca sativa [8])

C=C1C[C@@]23CC[C@@H]4[C@](C)(C(=O)Nc5ccccc5)CCC[C@@]4(C)C2=CC[C@@H]1C3
active: inhibition (Lactuca sativa [1]) | inhibition (Lactuca sativa [2]) | inhibition (Lactuca sativa [3]) | inhibition (Lactuca sativa [5]) | inhibition (Lactuca sativa [8])

C=C1C[C@@]23CC[C@@H]4[C@](C)(C(=O)NCCCCN)CCC[C@@]4(C)C2=CC[C@@H]1C3
active: inhibition (Lactuca sativa [1]) | inhibition (Lactuca sativa [3]) | Activity (Lactuca sativa [10]) | inhibition (Lactuca sativa [8])

C=C1C[C@@]23CC[C@@H]4[C@](C)(C(=O)N5CCOCC5)CCC[C@@]4(C)C2=CC[C@@H]1C3
active: inhibition (Lactuca sativa [1]) | inhibition (Lactuca sativa [2]) | inhibition (Lactuca sativa [3]) | inhibition (Lactuca sativa [5]) | inhibition (Lactuca sativa [8])

C=C1C[C@@]23CC[C@H]4[C@@](C)(CCC[C@@]4(C)C(=O)N4CCNCC4)[C@@H]2CC[C@@H]1C3
active: inhibition (Lactuca sativa [1]) | inhibition (Lactuca sativa [2]) | inhibition (Lactuca sativa [3]) | Activity (Lactuca sativa [4]) | inhibition (Lactuca sativa [5]) | Activity (Lactuca sativa [6]) | Activity (Lactuca sativa [7]) | inhibition (Lactuca sativa [8]) | Activity (Lactuca sativa [9])

C=C1C[C@@]23CC[C@@H]4[C@](C)(C(=O)NCCN)CCC[C@@]4(C)C2=CC[C@@H]1C3
active: inhibition (Lactuca sativa [1]) | inhibition (Lactuca sativa [2]) | inhibition (Lactuca sativa [3]) | inhibition (Lactuca sativa [5]) | inhibition (Lactuca sativa [8])

C=C1C[C@@]23CC[C@@H]4[C@](C)(C(=O)NC5CCCCC5)CCC[C@@]4(C)C2=CC[C@@H]1C3
active: inhibition (Lactuca sativa [1]) | inhibition (Lactuca sativa [2]) | inhibition (Lactuca sativa [3]) | inhibition (Lactuca sativa [5]) | inhibition (Lactuca sativa [8])

C=C1C[C@@]23CC[C@H]4[C@@](C)(CCC[C@@]4(C)C(=O)NCCN)[C@@H]2CC[C@@H]1C3
active: inhibition (Lactuca sativa [1]) | inhibition (Lactuca sativa [2]) | inhibition (Lactuca sativa [3]) | inhibition (Lactuca sativa [5]) | inhibition (Lactuca sativa [8])

C=C1C[C@]23C[C@@]1(O)CC[C@H]2[C@@]12C=C[C@H](O)[C@@](C)(C(=O)O1)[C@H]2[C@@H]3C(=O)O
active: Activity (Lactuca sativa [11])

C=C1C[C@@]23CC[C@@H]4[C@](C)(C(=O)NCCCCCC)CCC[C@@]4(C)C2=CC[C@@H]1C3
active: inhibition (Lactuca sativa [1]) | inhibition (Lactuca sativa [2]) | inhibition (Lactuca sativa [3]) | inhibition (Lactuca sativa [5]) | inhibition (Lactuca sativa [8])

C=C1C[C@@]23CC[C@H]4[C@@](C)(CCC[C@@]4(C)C(=O)NC4CCCCC4)[C@@H]2CC[C@@H]1C3
active: inhibition (Lactuca sativa [1]) | inhibition (Lactuca sativa [2]) | inhibition (Lactuca sativa [3]) | inhibition (Lactuca sativa [5]) | inhibition (Lactuca sativa [8])

C=C1C[C@@]23CC[C@H]4[C@@](C)(CCC[C@@]4(C)C(=O)NCCCN)[C@@H]2CC[C@@H]1C3
active: inhibition (Lactuca sativa [1]) | inhibition (Lactuca sativa [2]) | inhibition (Lactuca sativa [3]) | inhibition (Lactuca sativa [5]) | inhibition (Lactuca sativa [8])

C=C1C[C@@]23CC[C@H]4[C@@](C)(CCC[C@@]4(C)C(=O)N4CCOCC4)[C@@H]2CC[C@@H]1C3
active: inhibition (Lactuca sativa [1]) | inhibition (Lactuca sativa [2]) | inhibition (Lactuca sativa [3]) | inhibition (Lactuca sativa [5]) | inhibition (Lactuca sativa [8])
